Bioassay records from PubChem.
bCat nuc transl: modulators of beta-catenin nuclear translocation, primary screen, imaging, HeLa cells, immunofluorescence, high-content. nuclear translocation activity, % at 5 µM. hit rate 0.3% among 190,000. AID 1665, 2009;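 active means nuclear translocation activity above 50% at 5 µM, with a well cell count of 50 or more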;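 further: per-cell ratio of nuclear to cytoplasmic median beta-catenin stain intensity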
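Test system: human HeLa cell line; Doses: 5 µM primary, 0.02–20 µM confirmation; Incubation: 24 h compound exposure, 37°C; Detection: beta-catenin immunofluorescence imaging with DAPI; Read-out: beta-catenin nuclear/cytoplasmic ratio, % activation.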
Autophagy mod: autophagy modulators in MEF cells, primary screen, imaging, high-content, MEF GFP-LC3. calls only at 10 µM (by protocol). hit rate 0.98% among 190,000. MEF GFP-LC3 puncta imaging; test concentration mostly 10 µM;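 active means percentage of spot-positive cells more than 3 SD above its plate mean, without a fluorescence outlier flag or 80% toxicity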
MT stabilize HCS: microtubule stabilizers in HeLa cells, primary screen, imaging, high-content imaging. HeLa tubulin immunostaining HCS, 24 h; share of cells brighter than vehicle mean+2SD. % tubulin-high responders, % at 10 µM. hit rate 0.83% among 200,000. AID 2205, 2009;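 active means plate Z-score above 3 for both tubulin-high and condensed-nucleus cell shares, with cell loss under 80%, at 10 µM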;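 further: anti alpha tubulin signal scored within the nucleus-defined area of each cell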
Dynein transport: inhibitors of GR-EGFP nuclear translocation, primary screen, dynein cargo transport inhibitor project, imaging, high-content, 3617.4 mouse cells; test concentration mostly 20 µM; stimulated with dexamethasone, 1 µM; active compounds read low; z-score, hits read low; hit rate 0.47% among 220,000; AID 1381, 2008;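 active means plate z-score of nuclear minus cytoplasmic receptor signal below a set negative limit, without overly bright fluorescence or cell loss, cut at about -3.5 in these data, passing the limit was not always enough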;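 further: z-score of nuclear minus cytoplasmic ring GR-EGFP intensity difference per well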
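Schedule: 48 h induction, then 1 h compound, then 30 min agonist, 37 °C. Buffer or medium: tetracycline-free induction medium containing charcoal-stripped FBS. Reagent: 1.0 µM final dexamethasone stimulus. Evaluation: nuclear versus cytoplasmic GR-EGFP signal, averaged per well. Signal: high-content fluorescence imaging after fixation.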
L major viab: Leishmania major promastigote growth inhibition, primary screen; Leishmania major promastigotes, resazurin fluorescence viability; AID 1063, 2008; inhibition, % at 10 µM; hit rate 9% among 200,000; in the data active means inhibition above about 50%;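 further: promastigotes grown with compound for 44 hours at 28 °C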
CHOP inhibitor: inhibitors of CHOP promoter induction, primary screen, cell-based, unfolded protein response, luciferase reporter | hit rate 3.8% among 220,000 | CHO-K1 CHOP-promoter luciferase, tunicamycin-induced, 15-18 h | AID 2732, 2010 | inhibition, % at 10 µM;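 active means compounds that reduced the stress-induced luciferase reporter signal by more than about 70% of percent inhibition, limit read from the data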
Of the large screens only hits and unclear results are named; the others gave an inactive call. Hits are enriched below; roughly 12% of the tested compounds scored in any of these assays.

CC(C)(C)n1ncc(Oc2ccc(Oc3cnn(C(C)(C)C)c(=O)c3Cl)cc2)c(Cl)c1=O	none (no result: bCat nuc transl, CHOP inhibitor)
CC(C)N(c1ccccc1)c1ccc(NC(=O)CCl)cc1	L major viab 55
CSc1ncc(CN2CCc3c([nH]c4ccccc34)C2c2cccc(O)c2)cn1 (centres undefined)	CHOP inhibitor 86
C=CCNCCOc1ccc(C(C)(C)c2ccccc2)cc1	L major viab 98
COc1cc(C(=O)NCC(=O)N/N=C(/C)c2cccs2)cc(OC)c1OC	L major viab 65
CCC1=Nc2cc(C(=O)NCC3CCCO3)ccc2Sc2ccc(Cl)cc21 (centres undefined)	none (no result: Autophagy mod, MT stabilize HCS, L major viab)
COCCn1nnnc1C(c1ccc(OC)c(OC)c1)N1CCc2ccccc21 (centres undefined)	none
O=C1OC(c2cccs2)=N/C1=C\c1ccc(-c2cccc(Cl)c2)o1	none
O=[N+]([O-])c1c(NCc2ccccc2)cc(N2CCc3ccccc3C2)c2nonc12	none
CCCCn1c(=O)[nH]c(=O)c2c1nc(-c1ccccc1F)n2Cc1ccccc1	none
CC(=O)Nc1ccc(NC(=O)CN(c2cc(Cl)ccc2Cl)S(C)(=O)=O)cc1	none
O=C(CNC(=S)N(Cc1ccccc1)Cc1ccccc1F)NCc1ccc(Cl)cc1	CHOP inhibitor 78
CC(C)(C)c1ccc(OCCNC(=O)Cc2ccc(F)cc2)cc1	none
COC(=O)c1ccc(NC(=S)N2CCN(Cc3ccc(Cl)cc3)CC2)cc1	CHOP inhibitor 89.2
O=C(CSc1nnc(-c2ccncc2)n1-c1ccc(F)cc1)NNC(=O)c1cccc(O)c1	none
COc1ccc(OC)c(NC(=O)c2cnc3ccccn3c2=O)c1	none (no result: bCat nuc transl, CHOP inhibitor)
Cn1c(=O)c2c(nc(Sc3ncnn3CC(=O)NC3CCCCC3)n2C)n(C)c1=O	none (no result: Autophagy mod, MT stabilize HCS, L major viab)
Cc1ccc(S(=O)(=O)NNC(=O)c2cc3cc4ccccc4nc3s2)cc1	L major viab 92 (no result: bCat nuc transl)
COc1ccc(NC(=O)c2nc(C)n(-c3ccc([N+](=O)[O-])cc3)n2)cc1	none
COn1c(SC(C)C)nc2ccccc2c1=O	none
COc1cccc(C2=CC(c3ccccc3)n3nnnc3N2)c1 (centres undefined)	MT stabilize HCS 32 (no result: bCat nuc transl)
COc1ccc(CNS(=O)(=O)c2ccc(OC)cc2)cc1	none
O=C(CCCOc1ccc(Cl)cc1Cl)NCCCn1ccnc1	L major viab 66
CC(C)(C)c1ccc(/C=N/OCC(=O)NCc2ccc(F)cc2)cc1	MT stabilize HCS 11.8, CHOP inhibitor 75.1 (no result: bCat nuc transl)
CNC(=S)Nc1ccc(C(N)=O)cc1	none
Nc1cc(-c2ccc(Br)cc2)nn1Cc1ccccc1	L major viab 78
CCOc1cc(-c2nc(-c3ccccc3OC)no2)cc(OCC)c1OCC	CHOP inhibitor 76
COc1cc(NC(=S)NC(=O)c2ccccc2F)ccc1NC(=O)c1ccco1	MT stabilize HCS 15
COc1cccc(CN2CCN(C(=S)NCc3ccc(Cl)cc3)CC2)c1	L major viab 89
Cc1ccc(NC(=O)c2cccc(OCc3c(C)noc3C)c2)cc1	L major viab 83 (no result: bCat nuc transl)
Cc1ccc(C)c(N(CC(=O)N/N=C/c2ccc(-c3ccc([N+](=O)[O-])cc3)o2)S(=O)(=O)c2ccccc2)c1	Autophagy mod active, CHOP inhibitor 82
C/C(=N\NC(=O)Cn1nnc2ccccc21)c1ccco1	none
CCOC(=O)c1c(C)n(CC(O)CN(CC)CC)c2cc(Br)c(OC)cc12 (centres undefined)	L major viab 89
O=C(/C(=C/O)N=Nc1ccccc1)c1ccc(Cl)cc1	CHOP inhibitor 92
N#C/C(=C(/O)COC(=O)CSc1ccc2ccccc2c1)c1nc2ccccc2[nH]1	CHOP inhibitor 92.1
COC1=C/C(=C/c2c(N)n3nc(-c4ccc(C)cc4)sc3nc2=O)C=CC1=O	L major viab 73.6
O=C(CSc1nnc(CCc2nc3ccccc3[nH]2)n1-c1ccccc1)NCc1ccco1	Autophagy mod active
O=C(Nc1nnc(SCc2cccc3ccccc23)s1)C1COc2ccccc2O1 (centres undefined)	none
O=C(Nc1ncc(Cc2cccc(Cl)c2)s1)c1ccc([N+](=O)[O-])cc1	CHOP inhibitor 76 (no result: bCat nuc transl)
CCCCCCCC[n+]1cccc(C(=O)N(CC)CC)c1	L major viab 61 (no result: bCat nuc transl)
COc1ccc(CNc2nc3ccccc3n2CCN2CCCCC2)c(OC)c1	L major viab 92.2
C/C(=N\NC(=O)c1c(Br)cnn1C)c1ccc(NC(=O)c2ccc(F)cc2)cc1	none
Cc1cccc(NC(=O)CCCn2c(=S)[nH]c3ccccc3c2=O)c1	none
O=S(=O)(/C=C/c1ccccc1)N1CCN(c2nc(-c3ccccc3)nc3ccccc23)CC1	L major viab 65
COc1ccc(CSc2nc3ccccc3c(=O)n2CCCN2CCOCC2)cc1F	L major viab 97.9
CC(C)n1nc(C(=O)Nc2nnc(SCc3c(Cl)cccc3Cl)s2)c2ccccc2c1=O	none
CCOC(=O)C1(CC2CCCCO2)CCN(Cc2ccc(OC)cc2F)CC1 (centres undefined)	none
CCOC(=O)C(Cc1ccccc1)C(=O)Nc1cccc2ccccc12 (centres undefined)	none
COc1ccc(N2CCN(C(=O)Cn3c(=O)[nH]c4ccccc4c3=O)CC2)cc1	none
O=C(CN1CCN(c2ccccc2)CC1)Nc1cccc([N+](=O)[O-])c1	none
COc1ccc(-c2oc(NC(=O)c3ccc(C)cc3)c(C#N)c2-c2ccc(OC)cc2)cc1	none
COc1c(C(=O)NNC(=O)c2ccccc2)csc1Br	none (no result: Autophagy mod, MT stabilize HCS, L major viab)
Cc1ccc(S(=O)(=O)Nc2cc(=O)[nH]c(SCc3ccc(Cl)cc3)n2)cc1	CHOP inhibitor 86
C=CCn1c(SCCOc2ccccc2)nnc1C(C)NC(=O)c1ccccc1 (centres undefined)	none (no result: bCat nuc transl)
CCN(CC)CCNc1ccc(CO)c2sc3ccccc3c(=O)c12	L major viab 99.8
